PHOSPHO1 block – PubChem AID 1565. inhibition, % at 13.3 µM. Phosphoethanolamine/phosphocholine phosphatase (Homo sapiens), Q8TCT1. recombinant PHOSPHO1, absorbance phosphatase assay. 290,000 compounds, 1.1% hits; in the data active means inhibition above about 60%
Target sequence (Q8TCT1 whole entry, looked up): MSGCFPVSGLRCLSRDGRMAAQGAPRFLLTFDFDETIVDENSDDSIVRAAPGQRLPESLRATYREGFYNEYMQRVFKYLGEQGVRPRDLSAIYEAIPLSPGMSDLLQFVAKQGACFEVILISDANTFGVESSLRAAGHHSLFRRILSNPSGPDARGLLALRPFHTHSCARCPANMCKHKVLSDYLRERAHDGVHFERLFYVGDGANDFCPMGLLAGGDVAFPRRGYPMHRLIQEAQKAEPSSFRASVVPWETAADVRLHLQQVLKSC
HSF1 inhib – HSF1 inhibitors in luciferase reporter cells, primary screen, cell-based, NIH3T3, luminescence; NIH3T3-HGL HSE-luciferase, MG132-induced, luminescence 8 h; stronger effect = lower value; activity change, negative = inhibition, % at 7.5 µM (by protocol); 300,000 compounds, 0.77% hits; AID 2098, 2009;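 active means more than half of replicate wells show activity change below -50%, luminescence cut by over half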;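 further: luciferase reports HSF-1 transcriptional activity via heat shock element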
HSF-1 act – HSF-1 activators, primary screen, NIH3T3-HGL cells, MG132 stress, luminescence, single point | activation, % at 9 µM | NIH3T3-HGL HSF-1 luciferase reporter, 8 h; 100% = twice DMSO control signal | AID 504408, 2011 | 300,000 compounds, 1.7% hits;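 active means mean replicate activation of at least 50% with a set share of replicates each reaching 50%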
Hep lipid drop – inhibitors of hepatocyte lipid droplet formation, primary screen, imaging, high-throughput imaging, BODIPY stain; AML12 mouse hepatocytes, oleate lipid droplets; inhibition, % at 6.5 µM; 240,000 compounds, 0.4% hits;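 active means lipid droplet intensity inhibited by at least 50%, with more than 500 cells counted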
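Test system: AML12 mouse liver cells; schedule: overnight exposure; technique: high-content imaging of BODIPY-stained droplets and DAPI nuclei; read-out: % inhibition of corrected integrated BODIPY droplet signal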
CHT block – inhibitors of human choline transporter CHT. High affinity choline transporter 1 (Homo sapiens), Q9GZV3. CHT-expressing cells, membrane potential dye, choline response; stronger effect = lower value. B-score at 10 µM. 310,000 compounds, 0.86% hits;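 active means B-score over 3 SD under the library average, and starting fluorescence ratio not unusually high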;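 further: choline stimulus applied at its EC90 after an EC20 pre-addition; B-score computed on integrated fluorescence ratio after choline addition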
CHT PAM – CHT positive allosteric modulators, primary screen, cell-based, membrane potential dye, choline EC20. High affinity choline transporter 1 (Homo sapiens), Q9GZV3. CHT-expressing cells; stronger effect = higher value; LV-AA mutant CHT in HEK293 cells. B-score at 10 µM. 310,000 compounds, 0.49% hits. AID 488977, 2010;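 active means initial fluorescence not abnormally high and integrated response B-score, plate-corrected, over 3 SD above library mean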
CHT inh conf – CHT inhibitors, confirmation, cell-based, membrane potential dye, duplicate. shares compounds with CHT block. CHT-expressing cells, choline membrane potential dye; LV-to-AA substituted CHT, HEK293 cells. CHT activity remaining % of control (stronger effect = lower value), % at 10 µM. 2,400 compounds, 70% hits. AID 493221, 2011;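 active means choline transporter activity left, mean of duplicates at 10 µM, below buffer-only control mean minus 3 SD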;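 further: depolarization triggered by choline at its EC90 following an EC20 pre-addition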
HEK293 MPD ctr – membrane potential effects in parental HEK293, counter-screen for CHT inhibitor project, cell-based, membrane potential dye; shares compounds with CHT block; choline response; active = decrease or increase beyond buffer ±3SD; membrane potential ratio readout (active if shifted either direction beyond buffer ±3SD; no single direction) at 10 µM; 2,400 compounds, 4% hits; AID 493222, 2011;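 further: parental cells lack the transporter so any hit is non-specific; ratio is peak minus trough fluorescence over baseline after EC90 choline challenge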
Hits are given with their value; i = inactive; nt = no result shown. The list is not random: actives were taken first. Their share in the collection is about 4.9%.

SMILES	PHOSPHO1 block	HSF1 inhib	HSF-1 act	Hep lipid drop	CHT block	CHT PAM	CHT inh conf	HEK293 MPD ctr
CCCNC(=O)N1CCCC(C(=O)c2cccc(Cl)c2)C1 (configuration not stated)	i	-54	i	i	-5.2	i	60%	i
COC(=O)COc1ccc(S(=O)(=O)N2CCN(c3ccccc3F)CC2)cc1	i	i	i	nt	-5.2	i	i	i
O=C(NCCN1CCN(S(=O)(=O)c2ccc(F)cc2)CC1)C(=O)NCc1ccccc1	i	i	i	i	i	i	nt	nt
CCOc1ccc2nc3sc(C(=O)N4CCN(C)CC4)c(N)c3cc2c1	i	i	i	i	i	i	nt	nt
COc1ccc(N2CCN(S(=O)(=O)c3cn(C)c(=O)n(C)c3=O)CC2)cc1	i	i	i	i	-5.26	i	i	i
O=C(Nc1cccs1)Nc1c(F)c(F)c(F)c(F)c1F	i	i	i	i	i	i	nt	nt
CCO[C@H]1OC(C(=O)NC2CC2)=C[C@@H](c2ccc(Br)cc2)[C@@H]1CCCO	i	i	i	i	i	i	nt	nt
O=C(O)CC1=C(Nc2ccccc2)C(=O)N(c2ccccc2)C1c1ccc(Br)cc1 (configuration not stated)	i	i	56.8	i	-5.94	i	24.6%	i
COc1ccc(CN2CN(S(=O)(=O)c3cccs3)c3nc4ccccc4nc32)cc1	i	i	i	nt	i	i	nt	nt
CCC(=O)Nc1ccc(SC#N)cc1C	i	i	i	i	i	i	nt	nt
Cc1csc(NC(=O)CSc2nc(C(C)C)nc3ccccc23)n1	i	i	i	i	-5.9	i	60%	i
CCN1CCn2c3c(c4cccc(C)c42)CCCC31 (configuration not stated)	nt	i	i	i	-11	i	36%	i
COC(=O)CCC(=O)OC1(C)C(=O)C=C2C=C(C3CC3)N(c3cccc(C#N)c3)C=C2C1=O (configuration not stated)	i	i	i	i	i	i	nt	nt
CCOC(=O)c1[nH]c2ccc(Br)cc2c1NC(=O)CCN1CCCCC1	i	nt	nt	nt	nt	nt	nt	nt
O=C(C[n+]1cc(Br)cc(Br)c1)c1ccc(Cl)cc1	i	i	i	i	i	i	nt	nt
CCN(CC)S(=O)(=O)c1cc(C(=O)N2CCc3ccccc32)ccc1Cl	i	i	i	i	-5.84	i	66.7%	i
Cc1cc(NCCCn2ccnc2)n2ncc(-c3ccc(Cl)cc3)c2n1	i	i	i	nt	-5.41	i	61.3%	i
CC1=CC(=O)C=C(C)C1=NOS(=O)(=O)c1ccccc1	i	i	i	i	nt	nt	nt	nt
COc1ccc(OCC(=O)NNC(=O)C(=O)Nc2cc(OC)ccc2OC)cc1	i	i	i	i	i	i	nt	nt
COc1ccc(N(CCCN2C(=O)c3cccc4cccc(c34)C2=O)C(=O)c2ccncc2)cc1	i	i	i	i	-5.8	i	69.4%	i
O=C(Cc1cccs1)NCc1cccs1	i	i	i	i	i	i	nt	nt
COc1ccc(C2=NN(c3nc(C(=O)O)cs3)C(O)(C(F)(F)F)C2)c(OC)c1 (configuration not stated)	i	i	i	i	-8.93	i	41.9%	i
O=C1CSC(c2cccc(F)c2)N1c1ccccc1 (configuration not stated)	i	i	i	i	i	i	nt	nt
CCCCCC(=O)c1ccc(O)cc1O	i	i	i	i	-6.1	i	54.9%	i
COC(=O)c1c(NC(=O)C2CC(=O)NN2Cc2ccccc2)sc(C)c1C (configuration not stated)	i	i	i	nt	i	i	nt	nt
O=[N+]([O-])c1ccc(Cl)c(S(=O)(=O)Nc2ccc(-c3ccc(N4CCCC4)nn3)cc2)c1	nt	i	i	nt	i	i	nt	nt

Compound activity deposited in PubChem BioAssay by several laboratories.
